Assay outcomes deposited in PubChem BioAssay by Broad Institute.
F508del corr – F508del CFTR correction, initial screen, CFBE line, single point; 350,000 compounds, 0.36% hits; CFBE cells, YFP halide quenching; stimulated with forskolin plus potentiator P3; % fluorescence drop versus neutral controls; activity (quench increase), % at 7.58 µM;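 active means mean added fluorescence quench of at least 8% versus neutral control, with both replicates also reaching 8%; inconclusive means only one of the mean or replicate conditions met; inactive means mean below 8% and not both replicates reaching 8%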;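 further: cells transiently co-express mutant CFTR-F508del with the halide-sensitive YFP; corrector assay measuring rescue of mutant channel to the surface after 24 h compound exposure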
PGC1a acetyl inh – inhibitors of PGC1a acetylation signal, primary screen, cell-based, U2OS, AlphaScreen, inhibitor mode; inhibition, % at 15.6 µM; AID 651687, 2012; AlphaScreen anti-acetyl-lysine; with virally co-expressed GCN5 acetyltransferase; 350,000 compounds, 0.17% hits;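 active means every replicate shows inhibition of at least 40%; inconclusive means mean inhibition at least 40% but some replicate below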
Env fusion inh – inhibitors of HIV-1 Env-driven cell-cell fusion, primary screen, HeLa-JRFL effector, CEM21 target cells, luciferase; inhibition, % at 12.3 µM; 360,000 compounds, 1.1% hits; AID 651610, 2012;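 active means mean replicate inhibition score of at least 50 and every replicate individually at or above 50; inconclusive means only one of the two criteria met; inactive means mean below 50 and not all replicates reaching 50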
PAX8 inh HTS – inhibitors of PAX8-driven TPO luciferase reporter, primary screen, RMG-I cells, single concentration. SteadyGlo, 24 h. inhibition, % at 12.6 µM. 360,000 compounds, 1.2% hits. AID 652154, 2013;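 active means mean replicate inhibition at least 60% with every replicate also reaching 60%; inconclusive means only one of the two criteria is met; inactive means mean below 60% and not all replicates reaching 60%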;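 further: luciferase light reporting Pax8 driven TPO promoter activity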
EWS-Fli inh – EWS/Fli-driven NR0B1 reporter inhibitors, primary screen, A673 cells, NR0B1 luciferase, luminescence, MLPCN library; viability-normalised; inhibition, % at 12.6 µM; 350,000 compounds, 0.67% hits;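 active means mean inhibition of at least 50% after viability correction, with every replicate also passing that limit; inconclusive means mean reaches 50% but only one of two replicates passes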;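 further: firefly luciferase signal divided by Alamar Blue viability fluorescence both relative to DMSO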
FN deposit inh – inhibitors of fibronectin matrix deposition, primary screen, AH1F cells, Alexa488-fibronectin fluorescence, plate reader | AH1F fibroblasts, overnight | inhibition, % at 12.6 µM | 350,000 compounds, 0.086% hits | AID 743247, 2014;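 active means mean inhibition across replicates of 30% or more, regardless of how many single replicates reach that level; inconclusive means mean under 30% yet at least half of replicates reach 30%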
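test system = AH1F fibroblasts assembling fluorescent fibronectin matrix | quantity = 10000 AH1F cells per well | buffer or medium = DMEM plus 2% serum, read in PBS | doses = single dose, pinned | incubation = 1 h cell attachment, overnight exposure to compound and label | detection = fluorescence at 485 nm excitation, 525 nm emission | read-out basis = inhibition from reduced deposited-fibronectin fluorescence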
Large screens that a line does not name were inactive; [ ] = dose if it differs, or a comment. A selection: hits, their analogues and other compounds. The true share with any hit is near 2.3%.

Cc1ccc(S(=O)(=O)CC(CN2CCCCC2)N2CCCCC2)cc1 (stereo not drawn)	PAX8 inh HTS 90 (no result: PGC1a acetyl inh)
O=C(Nc1ccccc1)c1nc[nH]c1C(=O)NCCCCCCNC(=O)c1[nH]cnc1C(=O)Nc1ccccc1	Env fusion inh 57
C[C@@H]1CCCCO[C@@H](CN(C)C(=O)C2CCCCC2)[C@H](C)CN([C@H](C)CO)C(=O)c2cc(NC(=O)Nc3ccc(F)cc3)ccc2O1	PAX8 inh HTS 86 (no result: FN deposit inh)
O=C(Oc1ccc(/C=N/Nc2ccccc2)cc1)c1ccccc1	none (no result: F508del corr, EWS-Fli inh)
OCCNc1nc(N2CCCCC2)nc2ccccc12	PGC1a acetyl inh 67
CCOc1ccc(NC(=O)c2ccc(CN3CCc4ccccc4C3)cc2)cc1	none
COc1ccc2c3c([nH]c2c1)[C@@H](CO)N(CC1CCOCC1)CC31CN(CC2CCOCC2)C1	none (no result: Env fusion inh, PAX8 inh HTS, FN deposit inh)
COc1ccc(-n2nnnc2-c2cnc(N3CCCC3)nc2C(F)(F)F)cc1	Env fusion inh 72 (no result: F508del corr, PAX8 inh HTS, EWS-Fli inh)
COC(=O)c1ccccc1NC(=O)CSc1nc(-c2ccco2)cc(C(F)(F)F)n1	EWS-Fli inh 51 (no result: Env fusion inh, PAX8 inh HTS, FN deposit inh)
Cc1cc(C(=O)CN2C(=O)C(=O)N(Cc3ccco3)C2=O)c(C)n1CCc1ccccc1	EWS-Fli inh 54
C[C@@H]1CN([C@H](C)CO)S(=O)(=O)c2ccc(C#C[C@@H](C)O)cc2O[C@H]1CN(C)Cc1ccc(-c2ccccc2)cc1	PAX8 inh HTS inconclusive (no result: Env fusion inh, FN deposit inh)
CCCCN1C(=O)CC(C(=O)O)C1c1ccc(OC)cc1 (stereo not drawn)	none (no result: F508del corr, EWS-Fli inh)
O=C1c2ccccc2C(=O)N1CCCCN(C(=O)c1cc([N+](=O)[O-])cc([N+](=O)[O-])c1)c1ccc(Cl)cc1	PAX8 inh HTS 82.7 (no result: PGC1a acetyl inh, Env fusion inh)
COCCNC(=O)C[C@@H]1C[C@H]2c3cc(NC(=O)c4cccnc4)ccc3O[C@H]2[C@H](CO)O1	none
C[C@H](CO)N1C[C@H](C)[C@H](CN(C)C(=O)Nc2ccccc2)Oc2c(NS(=O)(=O)c3ccc(F)cc3)cccc2C1=O	Env fusion inh 88[16.7 µM] (no result: PAX8 inh HTS, FN deposit inh)
Cc1noc(C)c1S(=O)(=O)Nc1ccc2c(c1)C(=O)N([C@@H](C)CO)C[C@@H](C)[C@H](CN(C)C(=O)Nc1ccc(F)cc1)OCCCC[C@@H](C)O2	none
CCc1ccccc1Nc1nc(N)nc(CSCC(=O)Nc2ccc(C)c(C)c2)n1	Env fusion inh 71
CCO[C@@H]1OC(C(=O)NCc2nc3ccccc3[nH]2)=C[C@H](C(C)(C)C)[C@H]1CCCO	PAX8 inh HTS 64, EWS-Fli inh 53
N#Cc1ccc(C#Cc2ccc3oc4ccccc4c(=O)c3c2)cc1	none
COc1ccc(/C=C2\SC(=O)N(CC(=O)Nc3cccc(C)c3)C2=O)cc1O	EWS-Fli inh 72
CCc1ccc(C2CC3C(CN2S(=O)(=O)c2ccc(C)cc2)[C@@H](O)C[C@@H](c2ccc(CC)cc2)N3S(=O)(=O)c2ccc(C)cc2)cc1 (stereo partly drawn)	Env fusion inh 61 (no result: PGC1a acetyl inh)
C[C@H](O)C#Cc1ccc2c(c1)O[C@@H](CN(C)Cc1ccc(-c3ccccc3)cc1)[C@H](C)CN([C@H](C)CO)S2(=O)=O	PAX8 inh HTS 94 (no result: Env fusion inh, FN deposit inh)
CN1/C(=C\C(=S)NC(=O)c2ccccc2Cl)C(C)(C)c2ccccc21	none (no result: F508del corr)
C[C@@H]1CCCCO[C@H](CN(C)CC2CC2)[C@H](C)CN([C@@H](C)CO)C(=O)c2cc(NC(=O)Cc3ccccc3)ccc2O1	none (no result: EWS-Fli inh, FN deposit inh)
Oc1ccccc1C(Nc1nccs1)c1ccc2cccnc2c1O (stereo not drawn)	Env fusion inh 60
COCC(=O)Nc1ccc2c(c1)OC[C@H](C)N(C(=O)c1ccccc1)C[C@@H](C)[C@@H](OC)CN(C)C2=O	none (no result: Env fusion inh, PAX8 inh HTS)
COc1ccc(-c2ccc3c(c2)O[C@@H](CN(C)Cc2ccccc2C(=O)O)[C@@H](C)CN([C@@H](C)CO)S3(=O)=O)cc1	none (no result: PAX8 inh HTS)
O=C1[C@@H]2Cc3c([nH]c4ccccc34)C(c3cccc(Br)c3)N2C(=O)CN1C1CCN(Cc2ccccc2)CC1 (stereo partly drawn)	Env fusion inh inconclusive, PAX8 inh HTS 91
C[C@@H]1CN([C@H](C)CO)C(=O)c2cc(NS(=O)(=O)c3cccs3)ccc2O[C@@H](C)CCCCO[C@H]1CN(C)Cc1ccc(Cl)c(Cl)c1	PAX8 inh HTS 75.0
COc1ccc(S(=O)(=O)Nc2ccc3c(c2)C(=O)N([C@@H](C)CO)C[C@H](C)[C@@H](CN(C)Cc2ccc(C(F)(F)F)cc2)OCCCC[C@H](C)O3)cc1	PAX8 inh HTS 106
COc1ccc2[nH]c3c(c2c1)CC(C)NC3=O (stereo not drawn)	none (no result: PGC1a acetyl inh)
Cc1cc2[nH]c(=S)[nH]c2cc1C	none
COCc1cn(CC[C@H]2CC[C@@H](NC(=O)Nc3ccc(Cl)cc3)[C@@H](CO)O2)nn1	none (no result: FN deposit inh)
OC[C@@H]1[C@H](c2ccc(C#Cc3ccccc3)cc2)[C@H]2CN(Cc3cncnc3)CCCCN12	none (no result: Env fusion inh, FN deposit inh)
CO[C@H]1CN(C)C(=O)c2ccc(NC(=O)Nc3cc(F)ccc3F)cc2OC[C@H](C)N(C(=O)c2cnccn2)C[C@@H]1C	none (no result: PAX8 inh HTS)
CC(=O)N(C)C[C@H]1Oc2cc(-c3cccc(F)c3)ccc2S(=O)(=O)N([C@@H](C)CO)C[C@@H]1C	none
COc1ccc(C2Nc3ccccc3C(=O)N2c2ccccc2)cc1CSc1ccccn1 (stereo not drawn)	none (no result: Env fusion inh)
Cc1ccc(OCC(O)Cn2c3ccccc3c3ccccc32)cc1 (stereo not drawn)	none (no result: F508del corr, PAX8 inh HTS, EWS-Fli inh)
O=C(NC1CC1)C1=C[C@H](c2csc3ccccc23)C[C@H](OCCCCO)O1	none
O=C(CC(Nc1ccccc1)C(=O)O)c1ccccc1 (stereo not drawn)	none (no result: F508del corr, Env fusion inh, PAX8 inh HTS, EWS-Fli inh, FN deposit inh)
CCc1ccc(N(C(=O)c2snc(C(N)=O)c2N)C(C(=O)NCCC(C)C)c2c[nH]c3ccccc23)cc1 (stereo not drawn)	Env fusion inh 118.0 (no result: F508del corr, EWS-Fli inh)
COc1ccc(S(=O)(=O)Nc2ccc3c(c2)C(=O)N([C@H](C)CO)C[C@H](C)[C@@H](CN(C)Cc2ccc(C(F)(F)F)cc2)OCCCC[C@@H](C)O3)cc1	none
CO[C@H]1CN(C)C(=O)c2ccc(NC(=O)C3CCC3)cc2OC[C@H](C)N(CC2CCCCC2)C[C@@H]1C	Env fusion inh 92[16.7 µM]
O=C(C[C@@H]1CC[C@H]2[C@@H](COC[C@@H](O)CN2CC2CCCCC2)O1)NCc1ccc(F)cc1	EWS-Fli inh 70
COc1ccc(NC(=O)Nc2ccc3c(c2)C(=O)N([C@H](C)CO)C[C@H](C)[C@@H](CN(C)S(=O)(=O)c2ccc(Cl)cc2)O3)cc1	PGC1a acetyl inh inconclusive (no result: PAX8 inh HTS)
C[C@@H]1CN([C@H](C)CO)C(=O)c2c(c3ccccc3n2C)-c2ccccc2CO[C@H]1CN(C)Cc1ccc(Oc2ccccc2)cc1	Env fusion inh inconclusive, PAX8 inh HTS 85
CC(C)[C@H](NC(=O)c1ccccc1)C(=O)OCC(=O)c1ccc2c(c1)NC(=O)CO2	none (no result: F508del corr, EWS-Fli inh, FN deposit inh)
Cc1ccccc1OCC(=O)Nc1cccc(C(=O)O)c1	Env fusion inh 76, PAX8 inh HTS 93, EWS-Fli inh 83 (no result: PGC1a acetyl inh)
COc1ccc2c3c([nH]c2c1)[C@@H](CO)N(S(C)(=O)=O)CC31CCN(C(=O)Cc2cccnc2)CC1	none (no result: Env fusion inh, FN deposit inh)
